Calb biofilm kill: mixture kills Candida albicans biofilm cells. C. albicans biofilm persisters + clotrimazole, fluorescence viability; primary screen in compound mixtures of four per well. inhibition, % at 7.6 µM. 120,000 compounds, 0.02% hits. AID 1242;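 active = inhibition above 30.3% in the primary screen of four-compound pools, then above 30% when the compound was retested; inconclusive = passed the primary limit but could not be retested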;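 note: compounds exposed to preformed 24 h biofilms for 48 h; 0% = untreated biofilm control and 100% = clotrimazole plus chlorhexidine kill blank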
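Probe or stimulus – Clotrimazole 50 µg/mL co-treatment · System – C. albicans biofilms · Schedule – 24 h biofilm formation, then 48 h compound exposure, 37 °C · Evaluation – percent inhibition of biofilm viability · Technique – 2-h Alamar Blue fluorescence, 535/590 nm excitation/emission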
ROMK primary: human ROMK K+ channel modulation, primary screen; Tet-inducible ROMK, thallium flux fluorescence; actives lie on both sides; 130,000 compounds, 2% hits; P48048; AID 1918; B-score at 10 µM;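 active = signal ratio slope over the read window, or its plate-corrected B-score, at least 3 SD from the plate mean, either direction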;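 note: B-score of the F/F0 ratio slope over 7 to 12 s after thallium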
Target sequence (P48048 whole entry, looked up): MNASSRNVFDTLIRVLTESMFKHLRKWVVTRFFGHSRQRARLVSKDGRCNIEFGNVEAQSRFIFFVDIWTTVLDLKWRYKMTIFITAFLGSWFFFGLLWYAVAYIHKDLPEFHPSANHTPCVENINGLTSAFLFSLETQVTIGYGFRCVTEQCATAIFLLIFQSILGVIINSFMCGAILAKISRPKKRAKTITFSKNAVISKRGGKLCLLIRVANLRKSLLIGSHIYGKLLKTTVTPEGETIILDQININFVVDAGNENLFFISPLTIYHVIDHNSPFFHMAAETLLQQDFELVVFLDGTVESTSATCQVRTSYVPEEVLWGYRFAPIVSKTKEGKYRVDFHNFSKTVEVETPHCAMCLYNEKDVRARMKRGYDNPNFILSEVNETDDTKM
ROMK hit retest: retested hit modulating human ROMK potassium channel. shares compounds with ROMK primary. ROMK thallium flux, fluorescence ratio; hits give low values. normalized thallium flux (F/F0 slope) at 10 µM. 3,000 compounds, 54% hits. AID 1917;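 active = Flux at 10 µM at least 3 SD below or above vehicle control mean in one or both replicates; inconclusive = no clear call, values can overlap the other calls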
Numbers without * were called inactive; ? = inconclusive; . = no result given. Many of the other results were omitted from the sample, so hits are more common in it than they were.

SMILES | Calb biofilm kill | ROMK primary | ROMK hit retest
Cc1cc2cc(CN(Cc3nnnn3C3CCCCC3)CC3CCCO3)c(=O)[nH]c2cc1C (configuration not stated) | . | -5.7* | ?
COc1cc(-c2nc3cnccn3c2Nc2ccc(C)cc2)ccc1O | . | -3.4* | 0.066*
CCOC(=O)c1c(NC(=O)CSc2nnc(Cc3ccccc3)o2)sc(C(C)=O)c1C | . | -2.2 | .
O=C(COc1ncnc2ccccc12)Nc1cc([N+](=O)[O-])ccc1F | 20 | . | .
CC(C)(C)c1ccc(S(=O)(=O)Nc2ccc3c(c2)COC3=O)cc1 | 19 | -0.74 | .
O=C(O)c1ccc(-c2nc(-c3cccc(C(F)(F)F)c3)cs2)cc1 | 15 | 3.1* | 0.087
O=C(Nc1cc2c(cc1Cl)OCCO2)c1ccco1 | 12 | . | .
Cc1ccc(N2CCN(C(=O)CN3C(=O)c4ccccc4C3=O)CC2)cc1 | . | 1.9* | 0.074
Cc1cc(C(=O)NNc2ccc(C(C)C)cc2)n(C(C)(C)C)n1 | 3 | -0.2 | .
Cc1cc(NC(=NC2CC2)c2ccccc2F)n(-c2ccccc2)n1 | 17 | 0.75 | .
CCCCOc1ccc(-c2nc(-c3cccnc3)no2)cc1 | . | -0.39 | .
CCCCCN1CN(S(=O)(=O)c2cccs2)c2nc3ccccc3nc21 | -5 | . | .
Cc1cc2c(cc1S(=O)(=O)N(C)c1ccccc1)NC(=O)CO2 | 6 | -5* | 0.053*
COc1cccc(/C=C2\SC(=S)N(N3C(=O)CCCC3=O)C2=O)c1 | -30 | -2.7* | 0.049*
CC(C)(C)c1ccc(COn2ccnc2)cc1 | 17 | -1.8 | .
c1ccc2c(c1)COC(CNC1CCCCC1)OC2 | 5 | -0.43 | .
CCCCCCN1C=CC=C/C1=C\C=C(C#N)C#N | 8 | -4.4* | 0.043*
COCCNC(=O)/C(C#N)=C/c1cccs1 | 6 | . | .
CC(C)(C)c1ccc(-c2cn(-c3ccc(Br)cc3)c3[n+]2CCCS3)cc1 | 31* | -2.5* | 0.055*
COc1ccc(-n2c(C)cc(/C=C3\SC(=S)N(Cc4ccco4)C3=O)c2C)cc1 | 18 | -0.13 | .
CCOc1cc(/C=N/NC(=O)CN2CCCCC2)ccc1OCc1ccc(Cl)cc1 | 17 | -1.3 | .
COc1ccc(C2C(C(=O)c3cccs3)=C(O)C(=O)N2c2cccc(C)n2)cc1 (configuration not stated) | 21 | . | .
COc1cc(/C=C/C(=O)c2c(O)cc(C)oc2=O)cc(OC)c1O | . | -1.5 | .
COc1ccccc1CC(=O)Nc1ccc2c(c1)C(=O)NC2=O | -33 | -0.55 | .
CC1(c2ccccc2)CC(C)(C)N2C(=O)Cc3cccc1c32 (configuration not stated) | 4 | -0.0032 | .
SMILES | Calb biofilm kill | ROMK primary | ROMK hit retest
O=C1C=C(c2ccccc2)C(=O)N1Nc1ccccc1 | . | -3.6* | 0.061*
Cc1sc2ccccc2[n+]1CC(=O)O | 24 | . | .
N#Cc1cnn(-c2ccccc2)c1NC(=O)CN1CCN(c2ccccc2)CC1 | 17 | . | .
S=C(NCCc1ccccc1)NC1CC2CCC(C1)N2Cc1ccccc1 (configuration not stated) | 20 | -2.3* | 0.057*
Cc1c(Br)c([N+](=O)[O-])nn1C(C)C(=O)NCc1ccco1 (configuration not stated) | 24 | . | .
COc1ccc(-c2nnc(SCc3nnc(-c4ccccc4)o3)n2C)cc1OC | . | 0.11 | .
COC(=O)C1C(c2ccc(OC)cc2)C(C(=O)OC)S(=O)(=O)C(CCN2CCCCC2)S1(=O)=O (configuration not stated) | 6 | -0.29 | .
COc1ccc(CS(=O)(=O)CC2(O)CCN(C(=O)c3cccc(C(F)(F)F)c3)CC2)cc1 | 15 | -0.3 | .
CCc1ccc(NC(=O)Cn2c3[n+](c4c(F)c(F)ccc42)CCCCC3)cc1 | 16 | -0.37 | .
S=C(Nc1ccccc1)N1CCN(C(=S)Nc2ccccc2)CC1 | -9 | -13* | 0.087
O=C(CNC(=O)c1ccc(S(=O)(=O)N2CCCC2)cc1)N/N=C/c1ccccc1Cl | 11 | -0.64 | .
O=C(NCCCCO)c1ccc2c3c(cccc13)CC2 | 10 | 0.78 | .
N=c1n(Cc2ccccc2)c2ccccc2n1Cc1ccccc1 | 9 | -3.6* | ?
CCn1ncc([N+](=O)[O-])c1C(=O)Nc1c(C)nn(Cc2ccc(F)cc2)c1C | 12 | . | .
CC(C)(C)C(=O)NC(=S)NCc1ccccc1 | 13 | -0.74 | .
CCC(=O)Nc1cccc(C(=O)c2ccccc2)c1 | . | 0.078 | .
CC1(C)Cc2ccccc2C(/C(=N\Nc2cccc(Cl)c2)C(N)=O)=N1 | 9 | -1.6 | .
C=CCc1cccc2cc(C(=O)NC(C)(C)C)c(=O)oc12 | . | 7.4* | 0.072
CSc1cccc(NC(=O)C2CCCN2S(=O)(=O)c2ccc(Br)s2)c1 (configuration not stated) | . | -3.1* | 0.061*
CCOC(=O)c1c(C)oc2c1c(C=NCc1ccccn1)c(O)c1ccccc12 | . | . | 0.064*
Cc1csc2c(N3CCN(C(=O)Nc4ccc(OC(F)(F)F)cc4)CC3)ncnc12 | 21 | . | 0.072
Oc1ccc(Br)cc1C=Nc1ccc(Cl)cc1 | 5 | 0.41 | .
COc1ccc(-c2noc(CSc3nnc(-c4ccncc4)n3-c3ccc(F)cc3)n2)cc1OC | . | . | 0.082
Cn1cnnc1Sc1ccc(/C=C/C(=O)c2ccc(O)cc2)cc1[N+](=O)[O-] | 16 | 0.94 | .
COc1cc(C(C(=O)NC2CCCCC2)N(Cc2ccco2)C(=O)c2cnccn2)cc(OC)c1OC (configuration not stated) | 22 | -13* | 0.082
SMILES | Calb biofilm kill | ROMK primary | ROMK hit retest
CN(C)c1ccc2c3c(ccc(N(C)C)c13)C(=O)OC2 | 9 | . | 0.079
O=C1Nc2ccccc2C12OCC(COc1ccc(Cl)cc1)O2 (configuration not stated) | . | -2 | .
Cc1cc(C)c(C)c(S(=O)(=O)NC2CCN(Cc3ccccc3)CC2)c1C | 5 | -4* | 0.063*
CC1(C)CC(NC(=S)NCc2ccc3c(c2)OCO3)CC(C)(C)N1 | 13 | 0.0059 | .
Cc1cc(/C=N/n2cnnc2)c(C)n1-c1ccc(Cl)cc1 | 7 | . | .
COC(=O)c1ccc(CSc2nnc(NC(C)C)s2)o1 | 11 | 0.31 | .
O=C(CCCn1cnc([N+](=O)[O-])n1)Nc1cccc2ccccc12 | 13 | 0.022 | 0.073
C/C(=N\NC(=O)c1ccccc1F)c1ccc2c(c1)Nc1ccccc1S2 | 15 | . | 0.07
Cc1ccc(S(=O)(=O)N(C)CCCC(=O)Nc2cc(C)ccc2C)cc1 | 13 | -1.2 | .
Cc1ccc(C2CC2C(=O)NNC(=S)Nc2cccc(C)c2)cc1 (configuration not stated) | 12 | -2 | .
Cc1ccc(NC(=O)COc2cccc(/C=C3\SC(=S)N(CCC(=O)O)C3=O)c2)cc1Cl | 16 | . | .
CC(=O)C(Sc1ncnc2sc3c(c12)CCCC3)C(C)=O | 5 | -1.3 | .
CCc1ccc(-c2nc(CSCC(=O)N3CCN(c4ncccn4)CC3)c(C)o2)cc1 | . | . | 0.064*
